Consider 2 molecules from paper PMC6133083 (European Journal of Drug Metabolism and Pharmacokinetics, 2018).

Molecules are shown by their SMILES.

In series [1] the test system is P-gp/BCRP at the non-human primate BBB. The following applies: intravenous administration; cited from earlier work.
The subject of the next series is P-gp/BCRP. The following applies: humans, oral dosing; cited from earlier work.
For series [2] the following is noted: FVB mice, microemulsion dosing; cited from earlier work.
Series [3] is classed as in vivo, Sprague–Dawley rats. The essentials: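 Male Sprague–Dawley rats (10–12 weeks, 0.31–0.48 kg), n = 5/group, given 15 mg/kg once as solution or microemulsion by gavage or i.p. injection. The solution only was also given as an i.v. tail-vein bolus under isoflurane. Sublingual blood was drawn at 0.5, 1, 2, 4, 8 and 24 h. Plasma was methanol-precipitated and assayed by LC–MS/MS (calibration 0.005–10 µg/mL). Cmax, Tmax and trapezoidal AUC0–24 came from non-fitted data, expressed relative to i.v.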

A short description of series [4]: Tolerability of tariquidar administration in rats. It is filed as in vivo, Sprague–Dawley rats. The following applies: 15 mg/kg single dose, intravenous, oral or intraperitoneal.
Series [5] deals with P-gp at the BBB. The following applies: rats, plasma concentration; cited from earlier work.
In another series the test system is P-gp at the human BBB. The following applies: humans, P-gp inhibition at the BBB, plasma concentration; cited from earlier work.
Another series concerns human BCRP. The following applies: cited from earlier work.
The next series has as its system human P-gp. The following applies: cited from earlier work.
Series [6] has as its system P-gp at the BBB. The following applies: humans, cited from earlier work.
For series [7] the following is noted: rats and monkeys, after intravenous [14C]tariquidar; cited from earlier work.
The conditions of series [8]: humans, after intravenous administration; cited from earlier work.
Setting [9] is: Sprague-Dawley, rat, plasma, iv, 15 mg/kg.
The mark [10] stands for this setting: intraperitoneal dosing, both formulations pooled, rats.
Setting [11] is: oral dosing irrespective of formulation, rats.

Turning to `COc1cc2c(cc1OC)CN(CCc1ccc(NC(=O)c3cccc4c(=O)c5cccc(OC)c5[nH]c34)cc1)CC2` [elacridar], the “increase in brain distribution of [11C]erlotinib” value in series [1] is listed as 3.5 fold. The “effect on brain uptake of [11C]erlotinib” value in the series with P-gp/BCRP is reported as “failed to increase brain uptake”. Moreover, the oral bioavailability in series [2] is 47%.

As for `COc1cc2c(cc1OC)CN(CCc1ccc(NC(=O)c3cc(OC)c(OC)cc3NC(=O)c3cnc4ccccc4c3)cc1)CC2` [tariquidar], in series [3] (setting [9]), the AUC(0-t) came to 25200 ng·h/mL, the concentration peaked (Cmax) at 1900 ng/mL, the Tmax was determined as 30 min and the concentration at 30 min was found to be 1910 ± 290 ng/mL. For the same molecule, in series [3] (setting [10]), the “mean AUC0–24 as % of value after intravenous dosing” value was approximately 97% and the “mean Cmax as % of value after intravenous dosing” value is “approximately 80%”. Also, in series [3] (setting [11]), the “mean AUC0–24 as % of value after intravenous exposure” value is approximately 79% and the “mean Cmax as % of value after intravenous exposure” value is “approximately 65%”. The tolerability result in series [4] was “well tolerated by all animals”. Also, in the series on P-gp at the BBB [5], the “in vivo half-maximum effect concentration (EC50) to increase brain uptake of (R)-[11C]verapamil” value was 0.545 ± 0.03 µg/mL. In addition, the “in vivo EC50” value in the series with P-gp at the human BBB is 1.454 µg/mL. In the series with human BCRP (human BCRP), the “in vitro EC50 for inhibition of its own transport” value was 0.201 µg/mL. In addition, in the series on human BCRP (inhibition of its own transport, in vitro), the “ratio of EC50 for human BCRP to EC50 for human P-gp” value is reported as “approximately 20 fold”. Moreover, the “in vitro EC50 for inhibition of its own transport” value with human P-gp was 0.011 µg/mL. For the same molecule, the “increase in brain distribution of (R)-[11C]verapamil and [11C]N-desmethyl-loperamide” value in the series with P-gp at the BBB [6] (PET, continuous intravenous infusion) is recorded as “up to fivefold increases”. Moreover, the “effect on brain distribution of [11C]N-desmethyl-loperamide” value in the series with P-gp at the BBB [6] (orally administered tariquidar) is “failed to reveal an effect”. Moreover, the “tariquidar-related material in plasma existing as unchanged parent compound” value in [7] was more than 95%. The “tariquidar metabolites in plasma” value in series [8] is “no tariquidar metabolites were found in plasma”.

The AUC(0-t) is the area under the concentration-time curve up to a stated or last time point. High values mean high exposure, low ones low exposure. As usually defined, the Cmax is the peak of the concentration-time curve. One may read the Tmax as the time from dosing to the highest level.
